Converted amounts (≈) assume the structure as drawn. Some results are limits rather than exact numbers.

The subject of assay [1] is Mycobacterium tuberculosis. In words: Antimycobacterial activity against Mycobacterium tuberculosis in 7H12 medium by microplate alamar blue assay. The assay is classed as functional. The method, boiled down:
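Microplate alamar blue assay against M. tuberculosis in 7H12 medium (7H9 plus casitone, palmitic acid, albumin and catalase). MIC is reported in µM.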
Background: Resazurin is reduced to fluorescent resorufin, in cell work by metabolically active cells.

Assay [2] relates to Mycobacterium tuberculosis. In words: Antimycobacterial activity against Mycobacterium tuberculosis in GAS medium by microplate alamar blue assay. The assay is classed as functional. The method, boiled down: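 Microplate alamar blue assay against M. tuberculosis grown in glycerol-alanine-salts (GAS) medium. MIC is reported in µM.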
The subject of assay [3] is Bacillus spizizenii. In words: Antibacterial activity against Bacillus subtilis ATCC 6633 after 21 hrs by Kirby-Bauer agar diffusion assay. The assay is classed as functional. In short, it runs like this:
(§1)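 Agar diffusion assay. Test solutions were made at 20 mM in DMSO and diluted 10-fold with MeOH to 2 mM. Plates were incubated at 37 °C for 21 h. Inhibition zone diameters are recorded in mm, with unclear or very unclear zones flagged.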
(In general: A growth-free zone around the sample is the usual read-out of agar diffusion tests.)

The subject of the next assay is Staphylococcus aureus. In words: Antibacterial activity against Staphylococcus aureus SG511 after 21 hrs by Kirby-Bauer agar diffusion assay. The assay is classed as functional. The method, boiled down:
as §1

The subject of assay [4] is Micrococcus luteus. In words: Antibacterial activity against Micrococcus luteus ATCC 10240 after 21 hrs by Kirby-Bauer agar diffusion assay. The assay is classed as functional. The method, boiled down:
as §1

Assay [5] has as its system Mycolicibacterium vaccae. In words: Antibacterial activity against Mycobacterium vaccae IMET 10670 after 44 hrs by Kirby-Bauer agar diffusion assay. It counts as functional. In short, it runs like this:
(§2)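 Test solutions for the agar diffusion assay were 20 mM in DMSO, diluted 10-fold with MeOH to 2 mM. M. vaccae plates were incubated at 37 °C for 44 h. Inhibition zones are recorded in mm, with unclear or very unclear zones flagged.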

Assay [6] relates to Mycolicibacterium vaccae. The experiment in a line: Antibacterial activity against Mycobacterium vaccae IMET 10670 assessed as unclear inhibition zone after 44 hrs by Kirby-Bauer agar diffusion assay. The assay is classed as functional. In short, it runs like this:
as §2

For assay [7], the system named is Pseudomonas aeruginosa. The experiment in a line: Antibacterial activity against wild type Pseudomonas aeruginosa K799 after 21 hrs by Kirby-Bauer agar diffusion assay. The assay is classed as functional. In short, it runs like this:
as §1

Assay [8] concerns Pseudomonas aeruginosa. In words: Antibacterial activity against Pseudomonas aeruginosa K799/61 after 21 hrs by Kirby-Bauer agar diffusion assay. The assay is classed as functional. The method, boiled down:
as §1

In assay [9] the test system is Escherichia coli. In words: Antibacterial activity against Escherichia coli DC2 after 21 hrs by Kirby-Bauer agar diffusion assay. It counts as functional. The method, boiled down: as §1
Assay [10] relates to Pseudomonas aeruginosa. In words: Antibacterial activity against wild type Pseudomonas aeruginosa K799 assessed as unclear inhibition zone after 21 hrs by Kirby-Bauer agar diffusion assay. The assay is classed as functional. The method, boiled down: as §1
The subject of assay [11] is Pseudomonas aeruginosa. The experiment in a line: Antibacterial activity against Pseudomonas aeruginosa K799/61 assessed as unclear inhibition zone after 21 hrs by Kirby-Bauer agar diffusion assay. It counts as functional. In short, it runs like this:
as §1

In assay [12] the test system is Micrococcus luteus. In words: Antibacterial activity against Micrococcus luteus ATCC 10240 assessed as very unclear inhibition zone after 21 hrs by Kirby-Bauer agar diffusion assay. It counts as functional. In short, it runs like this:
as §1

In assay [13] the test system is Escherichia coli. In words: Antibacterial activity against Escherichia coli DC2 assessed as unclear inhibition zone after 21 hrs by Kirby-Bauer agar diffusion assay. It counts as functional. In short, it runs like this: as §1
The test system of assay [14] is Mycolicibacterium vaccae. The experiment in a line: Antibacterial activity against Mycobacterium vaccae IMET 10670 assessed as very unclear inhibition zone after 44 hrs by Kirby-Bauer agar diffusion assay. It counts as functional. The method, boiled down:
as §2

The subject of assay [15] is Bacillus spizizenii. In words: Antibacterial activity against Bacillus subtilis ATCC 6633 at 1.66 microg/ml after 21 hrs by Kirby-Bauer agar diffusion assay. The settings on record: ATCC 6633, 21 h, read-out: DIZ. The assay is classed as functional.
Assay [16] has as its system Pseudomonas aeruginosa. The experiment in a line: microbe, parasite or virus in culture. To be noted: K799/61, 21 h, read-out: DIZ.

As for `O=C(NOCc1ccccc1)c1ccccc1`, the MIC is more than 100 µM in assay [1] and 48.5 µM (≈ 11 µg/mL) in assay [2].

Take `O=C(NOCc1ccccc1)c1ccc([N+](=O)[O-])cc1`: the results for the minimal inhibitory concentration (MIC) in assay [1] and in [2] were 90.4 µM (≈ 24.6 µg/mL) and 13.6 µM (≈ 3.7 µg/mL), respectively.

As to `O=C(NO)c1ccc([N+](=O)[O-])cc1`, the figures for the minimal inhibitory concentration (MIC) in assay [1] and in [2] were 7.79 µM (≈ 1.42 µg/mL) and 0.71 µM (≈ 0.129 µg/mL), respectively. For the same compound, the “diameter of the inhibition zone (DIZ)” value is recorded as 0 mm in the assay with Bacillus spizizenii [3]; 0 mm with Staphylococcus aureus; 0 mm in the assay on Micrococcus luteus [4]; 30 mm in the assay with Mycolicibacterium vaccae [5]; 33 mm with Mycolicibacterium vaccae [6]; 13 mm with Pseudomonas aeruginosa [7]. The “diameter of the inhibition zone (DIZ)” value in the assay on Pseudomonas aeruginosa [8] and with Escherichia coli [9] was 0 mm each time.

Regarding `O=C(NOCc1ccccc1)c1ccc(Cl)cc1`, the MIC in [1] was found to be 47.3 µM (≈ 12.4 µg/mL); in assay [2], 15.5 µM (≈ 4.07 µg/mL). In addition, the “diameter of the inhibition zone (DIZ)” value in the assay with Bacillus spizizenii [3] came to 19 mm; in the assay with Staphylococcus aureus, 19 mm; with Micrococcus luteus [4], 19 mm; in the assay on Mycolicibacterium vaccae [5], 15 mm; in the assay on Pseudomonas aeruginosa [7], 14 mm; with Pseudomonas aeruginosa [8], 14 mm. The “diameter of the inhibition zone (DIZ)” value with Escherichia coli [9] amounted to 0 mm.

On to `C=CCONC(=O)c1ccccc1`, for which the MIC in assay [1] and in assay [2] was more than 100 µM each time.

As to `CC(C)(C)[Si](C)(C)ONC(=O)c1ccccc1`, the MIC is more than 50 µM in [1] and 24.3 µM (≈ 6.11 µg/mL) in assay [2]. Also, the “diameter of the inhibition zone (DIZ)” value was 0 mm in the assay on Bacillus spizizenii [3]; 0 mm with Staphylococcus aureus; 0 mm with Micrococcus luteus [4]; 26 mm with Mycolicibacterium vaccae [5]; 18 mm in the assay on Pseudomonas aeruginosa [10]; 14 mm in the assay on Pseudomonas aeruginosa [7]. Also, the “diameter of the inhibition zone (DIZ)” value with Pseudomonas aeruginosa [8] and in the assay on Escherichia coli [9] was 0 mm each time.

For the compound `C=CCONC(=O)c1ccc([N+](=O)[O-])cc1`, the MIC in assay [1] was more than 100 µM; in [2], 37.6 µM (≈ 8.36 µg/mL).

Consider `O=C(NOCc1ccccc1)c1ccc(F)cc1`, for which the figures for the minimal inhibitory concentration (MIC) in assay [1] and in assay [2] were more than 100 µM and 42.3 µM (≈ 10.4 µg/mL), respectively.

`CCOc1ccc(C(=O)NOCc2ccccc2)cc1`: the MIC in [1] is more than 100 µM; in assay [2] it was 47.3 µM (≈ 12.8 µg/mL).

On to `O=C(NO)c1ccc(F)cc1`, for which the MIC in [1] and in assay [2] was more than 100 µM in each case.

As for `CCOc1ccc(C(=O)NO)cc1`, the results for the minimum inhibitory concentration (MIC) in assay [1] and in assay [2] were 48.1 µM (≈ 8.71 µg/mL) and more than 100 µM, respectively. In addition, the “diameter of the inhibition zone (DIZ)” value is reported as 20 mm in the assay with Bacillus spizizenii [3]; 17 mm in the assay on Staphylococcus aureus; 0 mm with Micrococcus luteus [4]; 0 mm in the assay on Mycolicibacterium vaccae [5]; 0 mm in the assay with Pseudomonas aeruginosa [7]; 14 mm with Pseudomonas aeruginosa [11]. The “diameter of the inhibition zone (DIZ)” value with Escherichia coli [9] was found to be 0 mm.

Turning to `O=C(NOCc1ccccc1)c1cc([N+](=O)[O-])cc(C(F)(F)F)c1`, the results for the MIC in [1] and in assay [2] were more than 100 µM and 10.7 µM (≈ 3.62 µg/mL), respectively. Also, the “diameter of the inhibition zone (DIZ)” value in the assay with Bacillus spizizenii [3] is given as 16 mm; in the assay on Staphylococcus aureus, 20 mm; in the assay with Micrococcus luteus [4], 14 mm; in the assay with Micrococcus luteus [12], 20 mm; with Mycolicibacterium vaccae [5], 45 mm; in the assay on Pseudomonas aeruginosa [7], 0 mm. The “diameter of the inhibition zone (DIZ)” value in the assay on Pseudomonas aeruginosa [8] and with Escherichia coli [9] was 0 mm each time.

Turning to `C=CCONC(=O)c1cc([N+](=O)[O-])cc(C(F)(F)F)c1`, the values for the MIC in assay [1] and in assay [2] were more than 100 µM and 43.2 µM (≈ 12.5 µg/mL), respectively.

With `CC(C)(C)[Si](C)(C)ONC(=O)c1cc([N+](=O)[O-])cc(C(F)(F)F)c1`, the MIC in assay [1] and in [2] was more than 100 µM throughout. In addition, the “diameter of the inhibition zone (DIZ)” value in the assay with Bacillus spizizenii [3] came out at 20 mm; with Staphylococcus aureus, 0 mm; in the assay with Micrococcus luteus [4], 0 mm; in the assay on Mycolicibacterium vaccae [5] it was 14 mm; with Pseudomonas aeruginosa [7] it was 0 mm; with Pseudomonas aeruginosa [8], 0 mm. In addition, in the assay on Escherichia coli [13], the “diameter of the inhibition zone (DIZ)” value amounted to 17 mm.

As to `COC(=O)c1cc([N+](=O)[O-])cc(C(F)(F)F)c1`, the minimum inhibitory concentration (MIC) in assay [1] is more than 100 µM; in [2] it was 30 µM (≈ 7.46 µg/mL).

For the compound `O=C(NO)c1cc([N+](=O)[O-])cc(C(F)(F)F)c1`, the MIC in [1] was 19.5 µM (≈ 4.87 µg/mL); in [2], more than 100 µM.

As for `O=C(NOCc1ccccc1)c1cc(Br)cc(C(F)(F)F)c1`, the minimum inhibitory concentration (MIC) in assay [1] is more than 100 µM; in [2], 80.5 µM (≈ 30.1 µg/mL). In addition, the “diameter of the inhibition zone (DIZ)” value is reported as 17.5 mm with Bacillus spizizenii [3]; 20 mm in the assay with Staphylococcus aureus; 16 mm with Micrococcus luteus [4]; 26 mm with Mycolicibacterium vaccae [5]; 32 mm with Mycolicibacterium vaccae [6]; 0 mm in the assay with Pseudomonas aeruginosa [7]. Moreover, the “diameter of the inhibition zone (DIZ)” value with Pseudomonas aeruginosa [8] was found to be 0 mm; with Escherichia coli [9], 10 mm.

As for `O=C(CC(=O)OCc1ccccc1)NOCc1ccccc1`, the minimal inhibitory concentration (MIC) in assay [1] was determined as 86.6 µM (≈ 25.9 µg/mL); in assay [2] it was 27.1 µM (≈ 8.11 µg/mL).

With `CC(C)(C)[Si](C)(C)ONC(=O)CC(=O)OCc1ccc([N+](=O)[O-])cc1`, the figures for the minimum inhibitory concentration (MIC) in assay [1] and in [2] were more than 100 µM and 3.04 µM (≈ 1.12 µg/mL), respectively.

As for `C=CCONC(=O)CC(=O)OCc1ccc([N+](=O)[O-])cc1`, the minimal inhibitory concentration (MIC) worked out at 98.7 µM (≈ 29 µg/mL) in assay [1] and 98.6 µM (≈ 29 µg/mL) in [2].

Consider `O=C(CC(=O)OCc1ccc([N+](=O)[O-])cc1)NO`, for which the minimal inhibitory concentration (MIC) in [1] and in assay [2] was more than 100 µM throughout.

`O=C(NO)c1ccc(Cl)cc1`: the MIC in assay [1] and in [2] was more than 100 µM each time. Moreover, the “diameter of the inhibition zone (DIZ)” value was 0 mm with Bacillus spizizenii [3]; 0 mm in the assay with Staphylococcus aureus; 0 mm in the assay on Micrococcus luteus [4]; 15.5 mm in the assay on Mycolicibacterium vaccae [14]; 0 mm with Pseudomonas aeruginosa [7]; 18 mm with Pseudomonas aeruginosa [11]. In addition, the “diameter of the inhibition zone (DIZ)” value with Escherichia coli [9] is on record as 16 mm.

In the case of `O=C(O)c1cn(C2CC2)c2cc(N3CCNCC3)c(F)cc2c1=O` [CIPROFLOXACIN], the figures for the zone of inhibition at 1.66 µg/mL in the assay with Bacillus spizizenii [15] and with Pseudomonas aeruginosa [16] were 19 mm and 26 mm, respectively. The “diameter of the inhibition zone (DIZ)” value in the assay on Staphylococcus aureus is on record as 18 mm; with Micrococcus luteus [4], 0 mm; in the assay on Mycolicibacterium vaccae [5], 20 mm; in the assay with Pseudomonas aeruginosa [7], 23 mm; in the assay with Pseudomonas aeruginosa [8], 19 mm.

With `CO[C@H]1/C=C/O[C@@]2(C)Oc3c(C)c(O)c4c(O)c(c(/C=N/N5CCN(C)CC5)c(O)c4c3C2=O)NC(=O)/C(C)=C\C=C\[C@H](C)[C@H](O)[C@@H](C)[C@@H](O)[C@@H](C)[C@H](OC(C)=O)[C@@H]1C` [RIFAMPIN], the MIC in assay [1] was 0.03 µM (≈ 0.0247 µg/mL); in assay [2], less than 0.016 µM.

What is called MIC is the lowest concentration found to suppress growth. Read a high MIC as a need for much substance.

Source of the values: ChEMBL document CHEMBL3627706, “Syntheses and evaluation of substituted aromatic hydroxamates and hydroxamic acids that target Mycobacterium tuberculosis” (2015).
